Source: PubChem
The entries come from a sample that favours hits as a whole.
Insulin prom act: activators of insulin promoter-driven GFP, primary screen, imaging, TRM-6 cells, eGFP reporter, cell count. plate-scaled: unstimulated 0, stimulated control 100. activation, % at 2 µM. 130,000 tested, 0.81% active;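 active = activation at 2 µM above a set limit, confirmed on inspection of the cell images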;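 note: share of cells whose green reporter signal exceeds an intensity cutoff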
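Material: Human fetal islet-derived TRM-6 cells with tamoxifen-inducible insulin promoter–eGFP reporter | Medium: Low-glucose (5.5 mM) medium with tamoxifen | Probe or stimulus: Tamoxifen inducer, 0.75 µM, in seeding medium | Schedule: Tamoxifen pre-incubation 15 h overnight, then compound exposure 48 h at 37 °C | Detection: High-content imaging of fixed cells with Hoechst nuclear stain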
The depositor's hits bear a star.

SMILES	Insulin prom act
CCOC(=O)N1CCC(N(CCN(C)C)C(=S)Nc2ccc(OCC)cc2)CC1	9
O=c1c2ccccc2c(C=NCCCN2CCOCC2)c(O)n1Cc1ccccc1	-3
COC(=O)c1c(NC(=O)COC(=O)CCc2ccc(S(=O)(=O)N3CCOCC3)cc2)sc2c1CCC2	6
CCOc1cc(/C=N/NC(=S)Nc2ccccc2C(F)(F)F)ccc1OCC(=O)N1CCOCC1	-7
O=C(CCN1C(=O)/C(=C/C=C/c2ccccc2)SC1=S)Nc1cccnc1	-5
O=C(Nc1cccc(-c2nc3cccnc3s2)c1)c1ccco1	481*
COc1ccc(-c2c(=O)n(OCc3ccccn3)c3ccccc3[n+]2[O-])cc1OC	-10
O=C1C2C3C=CC(CC3)C2C(=O)N1c1ccccc1[N+](=O)[O-] (stereo not drawn)	-7
C=CCC(C=C)[N+]1(CC(=O)OC)CCCCC1 (stereo not drawn)	0
CCCNC(=O)c1cnc(Sc2ncc(C(F)(F)F)cc2Cl)n1C	9
CCn1cc([N+](=O)[O-])c(C(=O)Nc2nc3ccc(OC)cc3s2)n1	0
Cc1onc(-c2ccccc2)c1C(=O)N1CCN(C)CC1	100*
COc1cccc(CNC(=O)C2=Cc3cccc(OC)c3OC2)c1	0
CC/C(=C/c1sc2ccccc2[n+]1CC)SC	0
N#C/C(=C/c1ccc(-c2ccccc2)o1)c1nc(-c2cccs2)cs1	456*
NC(=O)c1ccccc1NS(=O)(=O)c1ccccc1	0
C/C(N)=C(/C#N)C(=O)CSc1nc2ccccc2n1CC(C)C	0
COc1ccc2c(-c3ccccc3)cc(SCC(=O)N(C)C)nc2c1	-8
N#CCCn1c(C2CCCCC2)nc2ccccc21	-7
O=C(/C=C/c1ccc2c(c1)OCO2)Nc1ccc(Cl)cn1	-73
CC(C)NC(=O)C1CCCN(S(=O)(=O)c2cccs2)C1 (stereo not drawn)	9
CCOC(=O)c1cccc(NC(=O)c2cccnc2)c1	9
C#CCOC(=O)c1ccc(-n2cncn2)nc1	-6
CCN1CCN(c2ccc(S(=O)(=O)N3CCCC3)cn2)CC1	0
CCCc1cc(=O)oc2cc(OCC(=O)Nc3cc(C)on3)ccc12	7
SMILES	Insulin prom act
COc1ccc(CNC(=O)C(c2cccs2)N(Cc2ccco2)C(=O)Cc2cccs2)cc1 (stereo not drawn)	284
O=C(N/N=C/c1ccc(Br)cc1)c1ccccc1-n1cccc1	6
COC(=O)C1CN(S(=O)(=O)c2ccc(C)cc2)CCN1S(=O)(=O)c1ccc(C)cc1 (stereo not drawn)	136*
CC12CCC(C(=O)N3CCc4ccccc43)(CC1=O)C2(C)C (stereo not drawn)	514*
CN(C(=S)NC(=O)c1ccccc1Br)C1CCCCC1	223*
CC(C)CNC(=O)C1CCCN(C(=O)NCc2ccccc2)C1 (stereo not drawn)	-7
O=C(Nc1c2c(nc3ccccc13)CCCC2)c1cccc([N+](=O)[O-])c1	380*
CCOC(=O)c1ccc(NC(=O)COc2ccc(-n3cnnn3)cc2)cc1	3
O=C(O)c1ccc(-c2ncc[nH]2)cc1	-80
O=C(CSCc1ccccc1)N1CCN(c2ccc(F)cc2)CC1	-4
O=C(NCc1cccnc1)c1cc(-c2ccccc2)on1	32
COc1ccc(-c2[nH]nc3c2C(c2ccc(OC(=O)N4CCOCC4)cc2)C(C#N)=C(N)O3)cc1 (stereo not drawn)	0
O=C(NNC(=O)C12CC3CC(CC(C3)C1)C2)[C@@H]1C[C@H]1c1ccccc1	7
CCOC(=O)C(=O)c1csc(NC(=O)CCSc2ccc(C)cc2)n1	-9
CC(Cc1ccccc1)C(=O)NCc1ccncc1 (stereo not drawn)	-5
Cc1ccc(C23CC4CC(CC(CC(=O)N5CCOCC5)(C4)C2)C3)cc1	0
Clc1ccc(Nc2ncn[nH]2)c(Cl)c1	-66
CC(C(=O)NCc1ccco1)n1cc([N+](=O)[O-])cn1 (stereo not drawn)	0
CN(C)c1ccc(/C=C2\CCC/C(=C\c3ccccc3)C2=O)cc1	120
COCCCn1c(CCC(=O)O)ccc1-c1cccs1	86*
CC(=O)c1ccc(N2CCN(S(=O)(=O)c3cccc(S(=O)(=O)N4CCOCC4)c3)CC2)cc1	-4
CCOC(=O)C(C(C)C)C(N)Cc1ccc(F)cc1 (stereo not drawn)	-3
CCNC(=O)c1ccc(N(C)S(=O)(=O)c2cccs2)cc1	0
CCOC(=O)c1c(NC(=S)Nc2ccc(Cl)cc2)sc2c1CCN(C)C2	163
COc1ccc(CNC(=O)COC(=O)CCc2c[nH]c3ccccc23)cc1	0
SMILES	Insulin prom act
O=C(O)c1cccc(NC(=O)C2C3C=CC(C3)C2C(=O)O)c1 (stereo not drawn)	5
Cn1cccc1C(=O)NC(=O)COC(=O)c1cc(S(=O)(=O)N2CCCCC2)ccc1Cl	-7
CCOC(=O)COc1ccc2c3c(c(=O)oc2c1C)CCC3	519*
CCOC(=O)C1=C(c2ccccc2)OC(N)=C(C#N)C1c1cccnc1 (stereo not drawn)	-7
O=C(CSc1nc2nn(-c3ccccc3)c(=O)c-2c2n1CCCCC2)NCCCc1ccccc1	133
Cc1c(=O)n(OCc2cccc(F)c2)c2ccccc2[n+]1[O-]	132*
CC(C)NC(=O)c1ccc(COCC(F)(F)C(F)F)cc1	80*
O=C(NCC1CCCO1)C1CCCN1C(=O)Nc1ccc(Cl)c(Cl)c1 (stereo not drawn)	115
C(#Cc1ccccc1)C[N+]1(CC#Cc2ccccc2)CCCC1	-5
CNC(=O)c1nnsc1S(=O)(=O)c1ccc(Cl)cc1	754*
CCOC(=O)C1CCN(C(=O)N(CC)CC)CC1	254*
CN(C)S(=O)(=O)c1ccc(C(=O)Nc2nc(-c3cc4ccccc4o3)cs2)cc1	8
O=C(CSc1nnc(-c2ccco2)n1Cc1ccccc1)c1ccc(F)cc1	4
CCCN(Cc1cc2cc(C)ccc2[nH]c1=O)C(=O)c1cccc(OC)c1	197*
CC(C)CN=C(NS(=O)(=O)c1ccccc1)C(Cl)(Cl)Cl	7
CC(=O)Nc1ccc(S(=O)(=O)N(C)CC(=O)OCC(=O)c2cc(C)n(-c3ccc4c(c3)OCO4)c2C)cc1	3
CC1CN(S(=O)(=O)c2cccc(C(=O)Nc3ccc4c(c3)CCC4)c2)CC(C)O1 (stereo not drawn)	-2
CC(=O)Nc1ccc(S(=O)(=O)NCc2csc(-c3cccnc3)n2)cc1	-43
COC(=O)c1c(C)[nH]c(C(=O)CSc2ccc(Cl)cc2)c1C	0
CC(C)(C)OC(=O)N[C@@H](Cc1c[nH]c2ccccc12)c1nnc(SCC(N)=O)o1	0
CCOC(=O)c1sc2nc(SCC(=O)N(CC)CC)n(CCCN3CCCC3=O)c(=O)c2c1C	114
O=C(O)Cn1nc(C(F)(F)F)c2c1CCCC2	-7
CN(C)S(=O)(=O)Oc1cccc(C(=O)Nc2ccc([N+](=O)[O-])cc2)c1	7
